Experiments:
L02 = experiment: Cytotoxicity against human L02 cells assessed as effect on cell viability at 40 uM after 24 hrs by MTT assay; type: cell-based; conditions: l02, 24 h
In short: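 L-02 cells grown in DMEM with 10% FBS at 37 °C and 5% CO2, seeded at 5 × 10^3 cells/well, then settled over 12 h. Compound in DMSO added at 40 μM final (DMSO below 0.4%) for 24 h. MTT (5 mg/mL stock) added for a further 4 h. Formazan dissolved in DMSO and absorbance read at 570 nm.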

[1] = target: Beta-secretase 1 (Homo sapiens) (UniProt P56817); experiment: Inhibition of BACE1 (unknown origin) at 0.5 uM using BACE1 substrate measured after 2 hrs by FRET assay relative to control
Chain of Beta-secretase 1 (Homo sapiens) (P56817 whole entry): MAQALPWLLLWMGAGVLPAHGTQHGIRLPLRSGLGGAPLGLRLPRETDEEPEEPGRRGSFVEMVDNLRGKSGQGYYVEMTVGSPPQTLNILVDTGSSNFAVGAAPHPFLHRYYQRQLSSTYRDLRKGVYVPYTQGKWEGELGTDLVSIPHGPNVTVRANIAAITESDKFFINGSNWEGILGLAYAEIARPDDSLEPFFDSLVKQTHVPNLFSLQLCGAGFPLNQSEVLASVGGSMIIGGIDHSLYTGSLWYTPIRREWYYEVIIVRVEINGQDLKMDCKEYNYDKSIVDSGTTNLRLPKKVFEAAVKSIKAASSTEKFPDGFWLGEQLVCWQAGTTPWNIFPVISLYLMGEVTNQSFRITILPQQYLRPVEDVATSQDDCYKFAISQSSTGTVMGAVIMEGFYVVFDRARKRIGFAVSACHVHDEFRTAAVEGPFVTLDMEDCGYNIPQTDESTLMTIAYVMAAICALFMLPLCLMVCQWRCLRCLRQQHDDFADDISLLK

Row | SMILES | Activity (L02) | inhibition [1]
1 | CC1=C2CC[C@]2(C)[C@H]2C[C@@](C)(CO)C=C2C1=O | Non-Toxic | 
2 | C[C@H]1C(=O)[C@]2(O)CC(C)(C)C[C@@H]2[C@@]2(C)CC[C@@]12O | Non-Toxic | 
3 | C[C@@]1(c2cc(-c3cncnc3)c(F)cc2F)CCSC(N)=N1 |  | 38.6%
4 | CC1=C2CC[C@]2(C)[C@@H]2C(=CC(C)(C)[C@H]2O)C1=O | Non-Toxic | 
5 | Cc1cc2c(c(C)c1CCO)C(=O)C(C)(C)C2 [PTEROSIN Z] | Non-Toxic | 
6 | CC1=C2OCC[C@]2(C)[C@H]2CC(C)(C)C=C2C1=O | Non-Toxic | 
7 | Cc1cc2c(c(C)c1CCO)CC(C)(C)C2 | Non-Toxic | 
8 | CC1=C2CC[C@]2(C)[C@]2(O)C(=CC(C)(C)[C@H]2O)C1=O | Non-Toxic | 
9 | CC1=C2[C@H](O)C[C@]2(C)[C@H]2CC(C)(C)C=C2C1=O | Non-Toxic | 
10 | CC1C(=O)C2=CC(C)(C)C[C@]2(O)[C@@]2(C)CCC12 (some centres not stated) | Non-Toxic | 
11 | Cc1ccc2c3c1C(=O)OC[C@@]3(C)[C@H](O)C2(C)C | Non-Toxic | 
12 | CC1C(=O)C2=CC(C)(C)C[C@]2(O)[C@@]2(C)C[C@@H](O)C12 (some centres not stated) | Non-Toxic | 
13 | Cc1c(O)c2c(c(C)c1CCO)C(=O)C(C)(C)[C@@H]2O | Non-Toxic | 
14 | CC1=C2[C@H](O)C[C@]2(C)[C@H]2C[C@@](C)(CO)C=C2C1=O | Non-Toxic | 
15 | CC(=O)OCCc1c(C)c(O)c2c(c1C)[C@@H](O)C(C)(C)C2 | Non-Toxic | 
16 | CC1=C2[C@H](O)C[C@]2(C)[C@H]2C[C@](C)(CO)C=C2C1=O | Non-Toxic | 
17 | Cc1c(O)c2c(c(C)c1CCO)C(=O)C(C)(C)C2 [ONITIN] | Non-Toxic | 

Source: ChEMBL document CHEMBL4145578, “Protoilludane, Illudalane, and Botryane Sesquiterpenoids from the Endophytic Fungus Phomopsis sp. TJ507A” (J Nat Prod, 2018)
